Experimental data reported in ChEMBL document CHEMBL1667760, “Synthesis and biological evaluation of 3,5-diaryl isoxazoline/isoxazole linked 2,3-dihydroquinazolinone hybrids as anticancer agents” (2011).

Assays:
Format in all cases: functional
[1] = test system: K562; test: Cytotoxicity against human K562 cells after 48 hrs by sulforhodamine B assay; conditions: K562, 48 h
Method in brief: (§1)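 Run by the NCI 60-cell-line screen. A one-dose pre-test was done first, followed by the main test over a 5-log dose range (10^-4 to 10^-8 M). Results are reported as log molar GI50 (50% net growth inhibition), TGI (total growth inhibition) and LC50 (50% net cell death), with mean-graph midpoints across all lines.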

[2] = Cytotoxicity against human […] cells after 48 hrs by sulforhodamine B assay; method in brief: as §1
[3] = test system: SR; test: Cytotoxicity against human SR cells after 48 hrs by sulforhodamine B assay
Method in brief: (§2)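 NCI 60-cell-line panel screen of human tumor lines: a one-dose pre-test, then the main test over a 5-log range (10^-4–10^-8 M). GI50, TGI and LC50 are reported as log molar concentrations for 50% net growth inhibition, total growth inhibition and 50% net cell death. Mean graph midpoints are also calculated.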

[4] = test system: HOP-92; test: Cytotoxicity against human HOP92 cells after 48 hrs by sulforhodamine B assay; conditions: HOP-92, 48 h; method in brief: as §1
[5] = test system: NCI-H226; test: Cytotoxicity against human NCI-H226 cells after 48 hrs by sulforhodamine B assay; conditions: NCI-H226, 48 h; method in brief: as §1
[6] = test system: NCI-H23; test: Cytotoxicity against human NCI-H23 cells after 48 hrs by sulforhodamine B assay; conditions: NCI-H23, 48 h; method in brief: as §1
[7] = test system: NCI-H460; test: Cytotoxicity against human NCI-H460 cells after 48 hrs by sulforhodamine B assay; conditions: NCI-H460, 48 h; method in brief: as §1
[8] = test system: NCI-H522; test: Cytotoxicity against human NCI-H522 cells after 48 hrs by sulforhodamine B assay; conditions: NCI-H522, 48 h; method in brief: as §1
[9] = test system: HCC 2998; test: Cytotoxicity against human HCC2998 cells after 48 hrs by sulforhodamine B assay; conditions: HCC 2998, 48 h; method in brief: as §1
[10] = test system: HCT-15; test: Cytotoxicity against human HCT15 cells after 48 hrs by sulforhodamine B assay; conditions: HCT-15, 48 h; method in brief: as §1
[11] = test system: KM12; test: Cytotoxicity against human KM12 cells after 48 hrs by sulforhodamine B assay; conditions: KM12, 48 h; method in brief: as §1
[12] = test system: SW-620; test: Cytotoxicity against human SW620 cells after 48 hrs by sulforhodamine B assay; conditions: SW-620, 48 h; method in brief: as §2
[13] = test system: PC-3; test: Cytotoxicity against human PC3 cells after 48 hrs by sulforhodamine B assay; conditions: PC-3, 48 h
Method in brief: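 Cells were grown in RPMI 1640 with 10% FBS and 2 mM L-glutamine, plated at densities set by doubling time, and pre-incubated 24 h at 37 °C, 5% CO2. Drugs were tested at 0.1, 1, 10 and 100 µM in triplicate wells for 48 h continuous exposure. Cells were fixed with 10% TCA (final) and stained with 0.4% SRB. A540 was read against a 690 nm reference, and percent growth was calculated relative to control. Experiments were repeated three times.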

[14] = test system: DU-145; test: Cytotoxicity against human DU145 cells after 48 hrs by sulforhodamine B assay; conditions: DU-145, 48 h; method in brief: as §1
[15] = test system: SF-268; test: Cytotoxicity against human SF268 cells after 48 hrs by sulforhodamine B assay; conditions: SF-268, 48 h; method in brief: as §1
[16] = test system: LOX IMVI; test: Cytotoxicity against human LOXIMVI cells after 48 hrs by sulforhodamine B assay; method in brief: as §1
[17] = test system: M14; test: Cytotoxicity against human M14 cells after 48 hrs by sulforhodamine B assay; conditions: M14, 48 h; method in brief: as §1
[18] = test system: OVCAR-3; test: Cytotoxicity against human OVCAR3 cells after 48 hrs by sulforhodamine B assay; conditions: OVCAR-3, 48 h; method in brief: as §1
[19] = test system: OVCAR-4; test: Cytotoxicity against human OVCAR4 cells after 48 hrs by sulforhodamine B assay; conditions: OVCAR-4, 48 h; method in brief: as §1
[20] = test system: OVCAR-8; test: Cytotoxicity against human OVCAR8 cells after 48 hrs by sulforhodamine B assay; conditions: OVCAR-8, 48 h; method in brief: as §1
[21] = test system: 786-0; test: Cytotoxicity against human 786-0 cells after 48 hrs by sulforhodamine B assay; conditions: 786-0, 48 h; method in brief: as §1
[22] = test system: ACHN; test: Cytotoxicity against human ACHN cells after 48 hrs by sulforhodamine B assay; method in brief: as §1
[23] = test system: SN12C; test: Cytotoxicity against human SN12C cells after 48 hrs by sulforhodamine B assay; method in brief: as §2
[24] = Cytotoxicity against human Hs 578T cells after 48 hrs by sulforhodamine B assay; method in brief: as §1
[25] = test system: BT-549; test: Cytotoxicity against human BT549 cells after 48 hrs by sulforhodamine B assay; conditions: BT-549, 48 h; method in brief: as §1
[26] = test system: T47D; test: Cytotoxicity against human T47D cells after 48 hrs by sulforhodamine B assay; method in brief: as §2
[27] = test system: MCF7; test: Cell cycle arrest in human MCF7 cells assessed as accumulation at S phase at 5 uM after 24 hrs using propidium iodide staining by flow cytometry relative to control
Method in brief: (§3)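 MCF-7 cells were seeded at 5×10^5 per 60 mm dish and grown 24 h. They were then exposed to 5 uM compound for a further 24 h, with untreated control cells alongside. Cells were trypsinised, fixed in ice-cold 70% ethanol (4 °C, 30 min), treated with 1 mg/ml RNase A (37 °C, 30 min) and stained with propidium iodide/citrate/Triton solution. DNA content was read by flow cytometry on 20,000 events.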

[28] = test system: MCF7; test: Cell cycle arrest in human MCF7 cells assessed as accumulation at G2/M phase at 5 uM after 24 hrs using propidium iodide staining by flow cytometry relative to control; method in brief: as §3
[29] = read-out: pLC50 (the source's name) (converted)

In the case of `COc1cc(C2NC(=O)c3ccccc3N2)ccc1OCCCCCOc1c(OC)cc(C2=NOC(c3cc(OC)c(OC)c(OC)c3)C2)cc1OC` (centres undefined), the GI50 [1] is reported as 0.501 µM, the CC50 [1, 29] is reported as > 100 µM and the TGI ([1]; read-out: pTGI) is reported as > 100 µM. The GI50 [2] was 0.0851 µM, the CC50 [2, 29] was > 100 µM and the TGI ([2]; read-out: pTGI (converted)) was 2.29 µM. For the same compound, the GI50 [3] was 0.955 µM, the CC50 [3, 29] was > 100 µM and the TGI ([3]; read-out: pTGI) was > 100 µM. For the same compound, the GI50 [4] was 60.3 µM, the CC50 [4, 29] was > 100 µM and the TGI ([4]; read-out: pTGI) was > 100 µM. The GI50 [5] was 3.39 µM, the CC50 [5, 29] was > 100 µM and the TGI ([5]; read-out: pTGI) was > 100 µM. For the same compound, the GI50 [6] was 0.603 µM, the CC50 [6, 29] was > 100 µM and the TGI ([6]; read-out: pTGI) was > 100 µM. The GI50 [7] was 13.5 µM, the CC50 [7, 29] was > 100 µM and the TGI ([7]; read-out: pTGI (converted)) was 60.3 µM. The GI50 [8] was 10.7 µM, the CC50 [8, 29] was 93.3 µM and the TGI ([8]; read-out: pTGI (converted)) was 31.6 µM. For the same compound, the GI50 [9] was 19.1 µM, the CC50 [9, 29] was > 100 µM and the TGI ([9]; read-out: pTGI (converted)) was 52.5 µM. The GI50 [10] was 0.708 µM, the CC50 [10, 29] was > 100 µM and the TGI ([10]; read-out: pTGI) was > 100 µM. The GI50 [11] was 5.5 µM, the CC50 [11, 29] was > 100 µM and the TGI ([11]; read-out: pTGI) was > 100 µM. For the same compound, the GI50 [12] was 10.2 µM, the CC50 [12, 29] was > 100 µM and the TGI ([12]; read-out: pTGI) was > 100 µM. The LC50 [13] was > 100 µM, the GI50 ([13]; read-out: pGI50 (converted)) was 28.8 µM and the TGI ([13]; read-out: pTGI) was > 100 µM. For the same compound, the GI50 [14] was 22.4 µM, the CC50 [14, 29] was > 100 µM and the TGI ([14]; read-out: pTGI) was > 100 µM. For the same compound, the GI50 [15] was 21.4 µM, the CC50 [15, 29] was > 100 µM and the TGI ([15]; read-out: pTGI) was > 100 µM. The GI50 [16] was 14.1 µM, the CC50 [16, 29] was > 100 µM and the TGI ([16]; read-out: pTGI) was > 100 µM. For the same compound, the GI50 [17] was 20.9 µM, the CC50 [17, 29] was > 100 µM and the TGI ([17]; read-out: pTGI) was > 100 µM. For the same compound, the GI50 [18] was 12.9 µM, the CC50 [18, 29] was > 100 µM and the TGI ([18]; read-out: pTGI (converted)) was 63.1 µM. The GI50 [19] was 0.355 µM, the CC50 [19, 29] was > 100 µM and the TGI ([19]; read-out: pTGI) was > 100 µM. For the same compound, the LC50 [20] was > 100 µM, the GI50 ([20]; read-out: pGI50 (converted)) was 24.5 µM and the TGI ([20]; read-out: pTGI) was > 100 µM. The GI50 [21] was 23.4 µM, the CC50 [21, 29] was > 100 µM and the TGI ([21]; read-out: pTGI (converted)) was 61.7 µM. For the same compound, the GI50 [22] was 0.324 µM, the CC50 [22, 29] was > 100 µM and the TGI ([22]; read-out: pTGI) was > 100 µM. The GI50 [23] was 25.1 µM, the CC50 [23, 29] was > 100 µM and the TGI ([23]; read-out: pTGI) was > 100 µM. The GI50 [24] was 16.6 µM, the CC50 [24, 29] was > 100 µM and the TGI ([24]; read-out: pTGI) was > 100 µM. The CC50 [25, 29] was > 100 µM, the TGI ([25]; read-out: pTGI) was > 100 µM and the GI50 [26] was 0.191 µM. The CC50 [26, 29] was > 100 µM, the TGI ([26]; read-out: pTGI) was > 100 µM and the Activity [27] was 22.38%. It also gave an Activity [28] of 43.9%.
